# Compound activity deposited in PubChem by Broad Institute.
# Only some compounds are listed: those with a hit (about 1.9% of all), similar ones and a draw of the others.
# RAD52 inh: RAD52 DNA annealing inhibitors, primary screen, biochemical, FRET, single point, set 2; DNA repair protein RAD52 homolog (Homo sapiens), P43351; recombinant RAD52 DNA annealing, FRET fluorescence; inhibition, % at 18.7 µM; 360,000 compounds, 0.46% hits;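 active = every replicate showing at least 50% inhibition; inconclusive = mean inhibition at least 50% but not in every replicate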
# Target sequence (P43351 whole entry, looked up): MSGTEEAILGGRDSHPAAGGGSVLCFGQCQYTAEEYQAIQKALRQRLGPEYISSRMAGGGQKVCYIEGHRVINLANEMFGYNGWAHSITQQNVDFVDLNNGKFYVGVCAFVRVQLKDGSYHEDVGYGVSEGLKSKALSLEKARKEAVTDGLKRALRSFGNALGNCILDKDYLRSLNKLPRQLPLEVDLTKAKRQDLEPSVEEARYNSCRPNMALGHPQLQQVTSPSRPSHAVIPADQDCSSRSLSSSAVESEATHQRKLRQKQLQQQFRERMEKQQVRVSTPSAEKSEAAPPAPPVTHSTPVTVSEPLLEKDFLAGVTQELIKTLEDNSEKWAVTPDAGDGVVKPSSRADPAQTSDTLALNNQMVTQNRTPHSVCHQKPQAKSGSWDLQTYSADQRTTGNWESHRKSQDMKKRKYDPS
# RAD54 branch: inhibitors of human RAD54 branch migration, primary screen, biochemical, fluorescence, single point; AID 602329, 2012; 360,000 compounds, 0.14% hits; inhibition, % at 10.4 µM; RAD54 Holliday junction branch migration, FAM/BHQ fluorescence; DNA repair and recombination protein RAD54-like (Homo sapiens), Q92698;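 active = mean normalized replicate activity at least 40 and at least half of replicates scoring 40 or more; inconclusive = only one of the two criteria met; inactive = mean below 40 and under half of replicates reaching 40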;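 note: inhibitors cause a drop in the FAM fluorescence signal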
# Ecoli rRNA inh: reduced GFP signal of wild-type E. coli, primary screen, bacterial rRNA inhibitor project, GFP/RFP fluorescence, OD600, single point; E. coli WT GFP vs humanized-ribosome RFP mutants, 24 h; stronger effect = lower value; DMSO median 0, no signal -100; 350,000 compounds, 1.6% hits; GFP signal change (wild-type ribosome), % (concentration not given with the values);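 active = significant combined selectivity score with lowered wild-type GFP, culture density cut under 30%, mutant RFP and density less affected; inactive = any of these conditions unmet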
# Cneo AK release: Cryptococcus neoformans cell lysis inducers, primary screen, AK release luminescence, single concentration | C. neoformans lysis, adenylate kinase release luminescence, 4 h; normalised: neutral wells 0, clomiphene wells 100 | lysis activity, % at 15 µM | 360,000 compounds, 0.2% hits | AID 651654, 2012;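 active = mean lysis activity across replicates of at least 80%, whatever share of replicates individually reach that level; inactive = mean lysis activity below 80%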
#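 Material: C. neoformans cells; Schedule: 4 h static compound exposure, 37 °C, read 1 h post-reagent; Measured by: adenylate kinase release luminescence; Read-out: signal increase indicating cell lysis; Controls: Clomiphene as positive lysis control.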
# PglD DTNB: C. jejuni PglD acetyltransferase inhibitors, primary screen, biochemical, DTNB colorimetric, single point | inhibition, % at 12.5 µM | purified PglD enzyme, DTNB colorimetric CoA detection | 360,000 compounds, 0.098% hits | UDP-N-acetylbacillosamine N-acetyltransferase PglD (Campylobacter jejuni); in the data active = inhibition above about 16%, passing the limit was not always enough; inconclusive = no clear call, values can overlap the other calls
# HepG2 cytotox: cytotoxicity in HepG2 cells, dose response, cytotoxicity control, cell-based, CellTiter-Glo luminescence, cherry-pick, set 4 | shares compounds with Ecoli rRNA inh | HepG2 viability, ATP luminescence, 72 h | activity change, negative = cytotoxicity, unspecified at 26 µM | 30 tested, under 10 active;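 active = compounds whose fitted half-maximal signal-loss concentration is at most twice their highest valid dose; inconclusive = flat curve with 30 to 70% signal loss, or poor fit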
# AID977621: growth inhibition of wild-type GFP E. coli, dose response, H69 mutant RFP, cherry-pick | shares compounds with Ecoli rRNA inh | 1,900 tested, under 10 active | activity change, negative = inhibition at 50 µM | E. coli wild-type GFP strain growth, fluorescence, 24 h;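 active = Wild-type ribosome reporter drop at least double the humanized mutant ribosome reporter drop, growth loss under a set limit; inconclusive = no clear call, values can overlap the other calls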;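 note: wild-type GFP and H69 mutant RFP strains grown together 50/50 in each well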
# AID977628: E. coli growth inhibition, wild-type GFP versus h24 humanized RFP strain, dose response, h24 mutant RFP vs wild-type GFP, cherry-pick; shares compounds with Ecoli rRNA inh; E. coli WT GFP strain growth, fluorescence, 24 h; activity change, negative = inhibition at 50 µM; 1,900 tested, under 10 active;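 active = compound lowering the normal-ribosome reporter at least twice as much as the humanized-ribosome reporter, growth loss under a set limit; inconclusive = no clear call, values can overlap the other calls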;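 note: wild-type GFP and h24 humanized RFP strains co-cultured 1 to 1 per well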
# Hits are given with their value; i = inactive; ? = inconclusive; nt = no result given.
SMILES,RAD52 inh,RAD54 branch,Ecoli rRNA inh,Cneo AK release,PglD DTNB,AID977621,AID977628,others
COc1ccc(C)c2sc(N(CCN(C)C)C(=O)c3ccc(S(=O)(=O)N(C)c4ccccc4)cc3)nc12,i,i,-12,i,i,nt,i,
C[C@@H]1CC=CC[C@H](c2ccccc2)NC(=O)[C@H](C)N(C)C(=O)c2ccccc2O1 (mixture of isomers),nt,nt,i,nt,nt,nt,nt,
O=C(O)CC1(CC(=O)Nc2ccc3sccc3c2)CCCCC1,i,i,-26,i,i,i,i,
Cc1onc(-c2c(Cl)cccc2Cl)c1C(=O)Nc1ccc(Cl)cn1,i,nt,-20,nt,nt,i,i,
CCC(=O)Nc1ccc2c(c1)OC[C@@H](C)N(Cc1ccncc1)C[C@@H](C)[C@H](OC)CN(C)C2=O,i,i,i,i,i,nt,nt,
O=C(Nc1ccc(S(=O)(=O)NC2=NCCCCC2)cc1)c1ccc([N+](=O)[O-])s1,i,i,-20,i,i,?,i,
Cc1cccc(OCc2nc(C#N)c(N3CCCC3)o2)c1,i,nt,-25,nt,nt,i,i,
O=C(Cc1ccccc1Cl)Nc1nc2ccccc2[nH]1,i,i,-20,i,i,i,?,
COc1ccc(-c2nn(-c3ccccc3C)cc2CNCc2cccnc2)cc1F,i,i,-18,i,i,i,i,
Cc1nc(Nc2ccccc2)sc1C(=O)Nc1ccccc1,i,nt,-22,nt,nt,?,?,
O=C(NNC(=O)c1ccc(NC(=O)c2ccccc2)cc1)c1ccc(F)cc1,i,i,i,i,i,nt,nt,
O=C(COC(=O)c1ccc(O)cc1)Nc1ccccc1,i,i,-21,i,i,i,i,
CO[C@@H]1CN(C)C(=O)c2ccc(NC(=O)CC(F)(F)F)cc2OC[C@H](C)N(C(=O)C2CCCCC2)C[C@H]1C,nt,nt,i,nt,nt,nt,nt,
Cc1ccccc1-c1cnc2c(c1)C(=O)N([C@@H](C)CO)C[C@@H](C)[C@H](CN(C)Cc1cccnc1)O2,i,i,i,i,i,nt,nt,
O=C(N/N=C/c1cc([N+](=O)[O-])ccc1Cl)c1ccc2nc[nH]c2c1,nt,i,nt,i,i,nt,nt,
O=C(C[C@H]1C=C[C@H](NC(=O)NC2CCCCC2)[C@@H](CO)O1)NCc1ccccc1,i,i,i,i,i,nt,nt,
O=S(=O)(N[C@H]1CC[C@H](CCNS(=O)(=O)c2ccccc2Cl)O[C@@H]1CO)c1ccccc1,i,i,i,i,i,nt,nt,
COc1ccccc1-c1ccc([C@@H]2C[C@H]3[C@H](CON3C)CN2C(=O)c2ccco2)cc1,i,i,i,i,i,nt,nt,
Cc1ccc(S(=O)(=O)N(C)C[C@H]2Oc3c(NC(=O)Nc4c(C)noc4C)cccc3C(=O)N([C@@H](C)CO)C[C@H]2C)cc1,i,i,i,i,i,nt,nt,
CSc1nc2ccc(NC(=O)c3c(-c4ccccc4)noc3C)cc2s1,i,nt,-21,nt,nt,i,nt,
Cc1cc2nc(-c3ccc4c(c3)CCC4)ccn2n1,i,nt,-31,nt,nt,nt,?,
COc1ccc2c3c(n(C)c2c1)[C@@H](CO)N(C(=O)Nc1ccc(F)cc1)CC31CN(C(=O)Nc2c(C)noc2C)C1,i,nt,i,nt,nt,nt,nt,
O=C(C[n+]1cc(-c2ccccc2)n2c1CCC2)Nc1nc(-c2ccccc2)cs1,nt,i,nt,i,i,nt,nt,
CCN(CC)S(=O)(=O)c1cc(NC(=O)C(C)N2CCN(Cc3ccc4c(c3)OCO4)CC2)ccc1C (stereo not given),i,i,-21,i,i,?,nt,
COC(=O)[C@@]1(Cc2ccccc2)[C@H]2C(=O)N(Cc3ccccc3)C(=O)[C@H]2[C@H]2CN=C(SCc3ccccc3)N21,i,i,i,i,i,nt,nt,
SMILES,RAD52 inh,RAD54 branch,Ecoli rRNA inh,Cneo AK release,PglD DTNB,AID977621,AID977628,others
Cc1ccc2sc(N(CCCN(C)C)C(=O)c3ccc(S(=O)(=O)N4CCc5ccccc5C4)cc3)nc2c1C,i,i,-29,i,i,i,i,
O=C(O)c1cccc2c1-c1ccc([N+](=O)[O-])cc1C2=O,i,nt,-19,nt,nt,i,i,
COC(=O)c1nc(-c2ccc(C)cc2)[nH]c1C(C)(C)C,i,i,-21,i,i,i,i,
COC(=O)c1c(NC(=O)CCC(=O)O)sc(Cc2ccccc2)c1C,i,i,-38,i,i,nt,nt,HepG2 cytotox=i
O=C(O)c1cc([N+](=O)[O-])ccc1NCc1ccccc1Cl,i,i,i,i,i,nt,nt,
COc1ccc(CN(C)C[C@H]2Oc3c(NC(=O)Nc4ccc(C(F)(F)F)cc4)cccc3C(=O)N([C@H](C)CO)C[C@H]2C)cc1,i,i,i,i,i,nt,nt,
CC(=O)N(C)C[C@@H]1Oc2c(NC(=O)NC(C)C)cccc2C(=O)N(C)C[C@@H]1C,nt,nt,i,nt,nt,nt,nt,
Cc1cccc(Nc2ccc([N+](=O)[O-])cc2C(=O)O)c1,i,nt,i,nt,nt,nt,nt,
COC(=O)C[C@@H]1C[C@@H]2c3cc(NC(=O)Nc4ccc(C(F)(F)F)cc4)ccc3O[C@@H]2[C@@H](CO)O1,nt,nt,i,nt,nt,nt,nt,
COc1cccc2c1Oc1cc([N+](=O)[O-])cc(N(C)C(C)=O)c1C=C2,i,i,-17,i,i,nt,?,
CCOC(=O)CC(=O)CSc1nc2c(sc(=S)n2-c2ccc(C)c(C)c2)c(=O)[nH]1,i,i,i,i,i,nt,nt,
CCn1c(CNC(=O)c2ccccc2F)cc2cc(C)ccc21,i,i,-20,i,i,?,nt,
Cc1c(C(=O)Nc2ccc(S(=O)(=O)N(C)C3CCN(C)CC3)cc2)oc2ccccc12,i,i,i,i,i,nt,nt,
CCOc1ccc(Nc2nc(NCC3CCCO3)c3ccccc3n2)cc1 (stereo not given),i,nt,i,nt,nt,nt,nt,
CCN(Cc1ccccc1)C(=O)COC(=O)c1cc(Cl)nc(Cl)c1,i,nt,-35,nt,nt,i,i,
CCn1c(COc2cccc(OC)c2)nnc1SCC(=O)Nc1cc(OC)ccc1OC,i,i,-23,i,i,i,i,
